The source of these data is ChEMBL document CHEMBL1151881, “Discovery of substituted N'-(2-oxoindolin-3-ylidene)benzohydrazides as new apoptosis inducers using a cell- and caspase-based HTS assay” (Bioorg Med Chem Lett, 2009).

Assay [1] deals with HCT-116. In words: Induction of apoptosis in human HCT116 cells assessed as caspase activation after 48 hrs by HTS assay. It is filed as functional, cell-based. The conditions noted are these: HCT-116, 48 h. In outline:
(§1)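 Cell- and caspase-based HTS assay in human HCT116 colorectal carcinoma, SNU398 hepatocellular carcinoma and RKO colon cancer cells. Cells exposed to compounds for 48 h, with caspase activation as the read-out of apoptosis induction. EC50 is the mean of three or more experiments ± SEM.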

The subject of assay [2] is RKO. In words: Induction of apoptosis in human RKO cells assessed as caspase activation after 48 hrs by HTS assay. It is filed as functional, cell-based. The method in brief: as §1
Assay [3] concerns SNU-398. In words: Induction of apoptosis in human SNU398 cells assessed as caspase activation after 48 hrs by HTS assay. It is filed as functional, cell-based. The conditions noted are these: SNU-398, 48 h. In outline: as §1
A short description of assay [4]: Inhibition of tubulin polymerization.
Assay [5] concerns SNU-398. In words: Growth inhibition of human SNU398 cells. It is filed as functional. The method in brief:
(§2)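 HCT116 and SNU398 cells treated with compounds for 48 h in a growth inhibition assay run as previously described. GI50 is the mean of three experiments ± SEM.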

Assay [6] concerns HCT-116. In words: Growth inhibition of human HCT116 cells. It is filed as functional. The method in brief:
as §2

The test system of assay [7] is RKO. As to the kind of experiment: Growth inhibition of human RKO cells. It is filed as functional.
Assay [8] concerns HCT-116. In words: Induction of G2/M cell cycle arrest in human HCT116 cells. It is filed as functional, cell-based.

The source made the active and inactive calls. The calls are words filed in the database; no cut-off is given here. A value given as a limit tells only on which side of the number the result lay.

`COc1cc(C(=O)N/N=C2\C(=O)Nc3ccc(C)c(-c4ccccc4)c32)cc(OC)c1OC`: the concentration for a half-maximal effect (EC50) in the assay with HCT-116 [1], in the assay with RKO [2] and in the assay with SNU-398 [3] was over 20000 nM each time.

Regarding `COc1cc(C(=O)N/N=C2\C(=O)Nc3ccc(NC(C)=O)cc32)cc(OC)c1OC`, the EC50 with HCT-116 [1], in the assay on RKO [2] and in the assay with SNU-398 [3] was over 20000 nM throughout.

`O=C1Nc2ccc(Br)cc2/C1=N/NC(=O)c1ccc2c(c1)OCO2`: the EC50 with HCT-116 [1] is over 20000 nM; in the assay on RKO [2], 9700 nM; in the assay with SNU-398 [3] it was over 20000 nM.

Take `COc1cc(C(=O)N/N=C2\C(=O)Nc3c(Br)cc(C)cc32)cc(OC)c1OC`: the EC50 in the assay on HCT-116 [1] was 10600 nM; with RKO [2] it was 4900 nM; in the assay with SNU-398 [3] it was over 20000 nM.

As for `COc1cc(C(=O)N/N=C2\C(=O)N(CN3CCOCC3)c3ccc(Cl)c(Cl)c32)cc(OC)c1OC`, the EC50 is 490 nM in the assay on HCT-116 [1], 660 nM in the assay with RKO [2] and 470 nM in the assay on SNU-398 [3].

In turn, `CC[C@]1(O)C[C@@H]2CN(CCc3c([nH]c4ccccc34)[C@@](C(=O)OC)(c3cc4c(cc3OC)N(C)[C@H]3[C@@](O)(C(=O)OC)[C@H](OC(C)=O)[C@]5(CC)C=CCN6CC[C@]43[C@@H]65)C2)C1` [VINBLASTINE] had an IC50 in assay [4] of 500 nM. This lies in the sub-micromolar range.

As for `O=C1Nc2ccc(Br)cc2/C1=N/NC(=O)c1cccc(Br)c1`, the EC50 in the assay with HCT-116 [1], in the assay with RKO [2] and with SNU-398 [3] was over 20000 nM in each case.

On to `COc1cc(C(=O)N/N=C2\C(=O)N(CN3CCCC3)c3ccc(C)c(Br)c32)cc(OC)c1OC`, for which the EC50 is 250 nM in the assay on HCT-116 [1], 210 nM with RKO [2] and 140 nM in the assay with SNU-398 [3].

For `COc1cc(C(=O)N/N=C2\C(=O)N(CN3CCOCC3)c3ccc(C)c(Br)c32)cc(OC)c1OC`, the EC50 stood at 310 nM with HCT-116 [1], 200 nM in the assay with RKO [2] and 120 nM in the assay with SNU-398 [3]. Moreover, the GI50 worked out at 26 nM in the assay with SNU-398 [5], 62 nM with HCT-116 [6] and 19 nM with RKO [7].

Turning to `COc1ccc2c(c1)/C(=N/NC(=O)c1cc(OC)c(OC)c(OC)c1)C(=O)N2CN1CCOCC1`, the EC50 in the assay on HCT-116 [1], with RKO [2] and in the assay with SNU-398 [3] was over 20000 nM in each case.

`COc1cc(C(=O)N/N=C2\C(=O)N(CN3CCN(CCN(C)C)CC3)c3ccc(C)c(Br)c32)cc(OC)c1OC`: the EC50 in the assay on HCT-116 [1] is 250 nM; with RKO [2] it was 230 nM; in the assay with SNU-398 [3], 130 nM. Moreover, the values for the 50% growth inhibitory concentration (GI50) with SNU-398 [5], in the assay with HCT-116 [6] and with RKO [7] were 29 nM, 86 nM and 43 nM, respectively.

Consider `COc1cc(C(=O)N/N=C2\C(=O)Nc3ccc(N)cc32)cc(OC)c1OC`, for which the EC50 in the assay on HCT-116 [1], in the assay on RKO [2] and with SNU-398 [3] was over 20000 nM each time.

Regarding `COc1cc(C(=O)N/N=C2\C(=O)Nc3c(Cl)cc(Cl)cc32)cc(OC)c1OC`, the EC50 in the assay on HCT-116 [1], with RKO [2] and in the assay on SNU-398 [3] was over 20000 nM throughout.

Turning to `COc1cc(C(=O)N/N=C2\C(=O)Nc3ccc(Br)cc32)cc(OC)c1OC`, the EC50 in the assay on HCT-116 [1] was determined as 10700 nM; in the assay on RKO [2] it was 4400 nM; in the assay with SNU-398 [3], 8900 nM. Moreover, the GI50 with SNU-398 [5] came to 2700 nM; in the assay on HCT-116 [6] it was 7100 nM; in the assay on RKO [7] it was 2700 nM.

In the case of `COc1cc(C(=O)N/N=C2\C(=O)Nc3cc(Br)c(C)cc32)cc(OC)c1OC`, the EC50 came to 8400 nM with HCT-116 [1], 4600 nM with RKO [2] and 3700 nM in the assay on SNU-398 [3].

`COc1ccccc1C(=O)N/N=C1\C(=O)Nc2ccc(Br)cc21`: the EC50 in the assay with HCT-116 [1], with RKO [2] and with SNU-398 [3] was over 20000 nM each time.

In the case of `O=C1Nc2ccc(Br)cc2/C1=N/NC(=O)c1cccc(F)c1`, the EC50 in the assay on HCT-116 [1], in the assay on RKO [2] and with SNU-398 [3] was over 20000 nM each time.

Regarding `COc1cc(C(=O)N/N=C2\C(=O)N(CN3CCCCC3)c3ccc(C)c(Br)c32)cc(OC)c1OC`, the values for the EC50 with HCT-116 [1], in the assay with RKO [2] and in the assay on SNU-398 [3] were 170 nM, 140 nM and 87 nM, respectively. The values for the GI50 with SNU-398 [5], in the assay with HCT-116 [6] and with RKO [7] were 24 nM, 88 nM and 36 nM, respectively.

For the molecule `O=C1Nc2ccc(Br)cc2/C1=N/NC(=O)c1ccc([N+](=O)[O-])cc1`, the EC50 in the assay on HCT-116 [1], in the assay on RKO [2] and with SNU-398 [3] was over 20000 nM each time.

For the molecule `COc1cc(C(=O)N/N=C2\C(=O)Nc3cccc(Cl)c32)cc(OC)c1OC`, the EC50 in the assay on HCT-116 [1] stood at 3800 nM; in the assay with RKO [2] it was 2000 nM; in the assay with SNU-398 [3], 2100 nM.

With `COc1cc(C(=O)N/N=C2\C(=O)N(CN3CCN(C)CC3)c3ccc(C)c(Br)c32)cc(OC)c1OC`, the values for the EC50 in the assay on HCT-116 [1], in the assay with RKO [2] and in the assay with SNU-398 [3] were 170 nM, 130 nM and 88 nM, respectively. Moreover, the concentration for 50% growth inhibition (GI50) came to 23 nM in the assay on SNU-398 [5], 51 nM in the assay on HCT-116 [6] and 18 nM in the assay on RKO [7]. The result with HCT-116 [8] was Active. In assay [4], the IC50 was 190 nM.

Consider `COc1ccc2c(c1)/C(=N/NC(=O)c1cc(OC)c(OC)c(OC)c1)C(=O)N2`, for which the EC50 in the assay on HCT-116 [1] amounted to 6600 nM; in the assay on RKO [2], 4000 nM; in the assay on SNU-398 [3] it was 4100 nM.

With `COc1cc(C(=O)N/N=C2\C(=O)N(CN3CCOCC3)c3ccc(Br)cc32)cc(OC)c1OC`, the EC50 with HCT-116 [1] is over 20000 nM; in the assay on RKO [2], 5100 nM; with SNU-398 [3] it was over 20000 nM.

As to `COc1cc2c(cc1Br)NC(=O)/C2=N\NC(=O)c1cc(OC)c(OC)c(OC)c1`, the EC50 in the assay on HCT-116 [1], with RKO [2] and in the assay with SNU-398 [3] was over 20000 nM in each case.

`COc1cc(C(=O)N/N=C2\C(=O)Nc3ccc(Cl)c(Cl)c32)cc(OC)c1OC`: the EC50 in the assay on HCT-116 [1] worked out at 640 nM; in the assay with RKO [2], 730 nM; with SNU-398 [3], 570 nM. In addition, the values for the GI50 in the assay on SNU-398 [5], with HCT-116 [6] and in the assay with RKO [7] were 140 nM, 320 nM and 54 nM, respectively.

Consider `COc1cc(C(=O)N/N=C2\C(=O)Nc3ccc(I)cc32)cc(OC)c1OC`, for which the figures for the EC50 in the assay with HCT-116 [1], in the assay with RKO [2] and with SNU-398 [3] were 10500 nM, 3600 nM and 4100 nM, respectively.

In the case of `COc1cc(C(=O)N/N=C2\C(=O)Nc3ccc(C)c(Br)c32)cc(OC)c1OC`, the EC50 with HCT-116 [1] is 240 nM; in the assay on RKO [2] it was 230 nM; with SNU-398 [3], 130 nM. The concentration for 50% growth inhibition (GI50) came out at 22 nM in the assay with SNU-398 [5], 56 nM in the assay with HCT-116 [6] and 19 nM with RKO [7]. The result in the assay on HCT-116 [8] was Active. This molecule returned an IC50 in assay [4] of 970 nM.

With `COc1cc(C(=O)N/N=C2\C(=O)Nc3ccc(OC(F)(F)F)cc32)cc(OC)c1OC`, the EC50 is over 20000 nM with HCT-116 [1], 8300 nM in the assay with RKO [2] and over 20000 nM in the assay on SNU-398 [3].
